Assay results from ChEMBL document CHEMBL1255300, “Pharmacodynamics of the antibacterial effect and emergence of resistance to tomopenem, formerly RO4908463/CS-023, in an in vitro pharmacokinetic model of Staphylococcus aureus infection” (Antimicrob Agents Chemother, 2008).
In brackets after ≈: the same amount, converted by molar mass. Activity calls are given as the source filed them. The calls are words filed in the database; no cut-off is given here.

What was measured:
Staphylococcus aureus [1] = experiment: Antibacterial activity against methicillin-resistant Staphylococcus aureus 33820 in in vitro pharmacokinetic model assessed as viable count at 2 times of MIC; assay type: functional
In short: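 Population analysis before drug exposure (time 0). Model samples were plated on nutrient agar without drug and with tomopenem at 2×, 4× and 6× MIC (10% MHB MIC), and growth was recorded as log CFU/ml. Detection limit 2 log10.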

Staphylococcus aureus [2] = experiment: Antibacterial activity against methicillin-resistant Staphylococcus aureus 33815 infected in in vitro pharmacokinetic model assessed as time required to 99.9% killing at 1500 mg, iv every 8 hrs using 10^8 CFU/ml inoculum; assay type: functional
In short: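 T99 and T99.9 were taken as the times for the count to fall 99% or 99.9% from time 0, using serial viable counts over 48 h. Inoculum was 10^8 CFU/ml, grown overnight in the model before dosing.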

Staphylococcus aureus [3] = experiment: Antibacterial activity against methicillin-resistant Staphylococcus aureus 33922 infected in in vitro pharmacokinetic model assessed as time required to 99.9% killing at 1500 mg, iv every 8 hrs using 10^8 CFU/ml inoculum; assay type: functional
Staphylococcus aureus [4] = experiment: Antibacterial activity against methicillin-resistant Staphylococcus aureus 33815 infected in in vitro pharmacokinetic model assessed as reduction in viable count at 750 mg, iv every 8 hrs measured after 48 hrs using 10^6 CFU/ml inoculum; assay type: functional
In short: (§1)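 Single-compartment dilutional in vitro PK model, 37°C, stirred, in 10% Mueller-Hinton broth. […] Inoculum 10^6 CFU/ml from a 24-h plate culture was added 45 min before dosing. Viable counts by spiral plating on nutrient agar with β-lactamase neutralization. Log change was taken from time 0; detection limit 10^2 CFU/ml; at least triplicate.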

Staphylococcus aureus [5] = experiment: Antibacterial activity against methicillin-resistant Staphylococcus aureus 33922 assessed as viable count at 2 times of MIC after 24 hrs using 10^6 CFU/ml inoculum; assay type: functional, organism-based
Staphylococcus aureus [6] = experiment: Antibacterial activity against methicillin-resistant Staphylococcus aureus 33815 infected in in vitro pharmacokinetic model assessed as reduction in viable count at 1500 mg, iv every 8 hrs measured after 24 hrs using 10^6 CFU/ml inoculum; assay type: functional; in short: as §1
Staphylococcus aureus [7] = experiment: Antibacterial activity against methicillin-resistant Staphylococcus aureus 33829 assessed as viable count at 2 times of MIC after 24 hrs using 10^6 CFU/ml inoculum; assay type: functional, organism-based
Staphylococcus aureus [8] = experiment: Antibacterial activity against methicillin-resistant Staphylococcus aureus 33921 infected in in vitro pharmacokinetic model assessed as reduction in viable count at 1500 mg, iv every 8 hrs measured after 24 hrs using 10^6 CFU/ml inoculum; assay type: functional
In short: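 Single-compartment dilutional in vitro PK model, 10% Mueller-Hinton broth, 37°C, stirred, dilution 132 ml/h. […] Inoculum 10^6 CFU/ml (added 45 min pre-dose) or 10^8 CFU/ml (run overnight). Viable counts by spiral plating, beta-lactamase neutralization, detection limit 10^2 CFU/ml. At least triplicate.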

Staphylococcus aureus [9] = experiment: Antibacterial activity against methicillin-resistant Staphylococcus aureus 33820 infected in in vitro pharmacokinetic model assessed as reduction in viable count at 750 mg, iv every 8 hrs measured after 12 hrs using 10^6 CFU/ml inoculum; assay type: functional; in short: as §1
Staphylococcus aureus [10] = experiment: Antibacterial activity against methicillin-sensitive Staphylococcus aureus 5956 infected in in vitro pharmacokinetic model assessed as reduction in viable count at 1500 mg, iv every 8 hrs measured after 36 hrs using 10^6 CFU/ml inoculum; assay type: functional
Staphylococcus aureus [11] = experiment: Antibacterial activity against methicillin-resistant Staphylococcus aureus 33921 infected in in vitro pharmacokinetic model assessed as reduction in viable count at 750 mg, iv every 8 hrs measured after 48 hrs using 10^6 CFU/ml inoculum; assay type: functional
Staphylococcus aureus [12] = experiment: AUBKC (0 to 24 hrs) in methicillin-resistant Staphylococcus aureus 33827 infected in in vitro pharmacokinetic model at 1500 mg, iv every 8 hrs using 10^6 CFU/ml inoculum; assay type: functional
In short: (§2)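 Single-compartment dilutional in vitro PK model at 37°C in 10% Mueller-Hinton broth, stirred, flow 132 ml/h. […] Inoculum 10^6 CFU/ml added 45 min before dosing, or 10^8 CFU/ml run overnight. Viable counts with β-lactamase neutralisation. AUBKC by log-linear trapezoidal rule, at least triplicate.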

Staphylococcus aureus [13] = experiment: T>MIC for 4-log drop in count in methicillin-resistant Staphylococcus aureus 33820 in in vitro pharmacokinetic model after 24 hrs using 10^6 CFU/ml inoculum; assay type: functional
Staphylococcus aureus [14] = experiment: Antibacterial activity against methicillin-resistant Staphylococcus aureus 33922 by broth dilution method; assay type: functional
Staphylococcus aureus [15] = experiment: Antibacterial activity against methicillin-resistant Staphylococcus aureus 33921 assessed as viable count at 2 times of MIC after 24 hrs using 10^6 CFU/ml inoculum; assay type: functional, organism-based
Staphylococcus aureus [16] = experiment: Antibacterial activity against methicillin-resistant Staphylococcus aureus 33815 infected in in vitro pharmacokinetic model assessed as reduction in viable count at 750 mg, iv every 8 hrs measured after 12 hrs using 10^6 CFU/ml inoculum; assay type: functional; in short: as §1
Staphylococcus aureus [17] = experiment: Antibacterial activity against methicillin-sensitive Staphylococcus aureus 5956 infected in in vitro pharmacokinetic model assessed as time required to 99% killing at 1500 mg, iv every 8 hrs using 10^6 CFU/ml inoculum; assay type: functional
Staphylococcus aureus [18] = experiment: T>MIC for 2-log drop in count in methicillin-resistant Staphylococcus aureus 33827 in in vitro pharmacokinetic model after 24 hrs using 10^6 CFU/ml inoculum; assay type: functional
Staphylococcus aureus [19] = experiment: AUBKC (0 to 24 hrs) in methicillin-resistant Staphylococcus aureus 33827 infected in in vitro pharmacokinetic model at 750 mg, iv every 8 hrs using 10^8 CFU/ml inoculum; assay type: functional; in short: as §2
Staphylococcus aureus [20] = experiment: Antibacterial activity against methicillin-resistant Staphylococcus aureus 33921 in in vitro pharmacokinetic model assessed as viable count at 4 times of MIC; assay type: functional
In short: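 Preexposure population analysis: time-zero model samples plated on nutrient agar without drug and with drug at multiples of the 10% broth MIC. Growth reported as log CFU/ml, detection limit 2 log10.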

Staphylococcus aureus [21] = experiment: Antibacterial activity against methicillin-resistant Staphylococcus aureus; assay type: functional
Staphylococcus aureus [22] = experiment: T>MIC in methicillin-resistant Staphylococcus aureus 33820 infected in vitro pharmacokinetic model at 1500 mg, iv every 8 hrs; assay type: functional
Staphylococcus aureus [23] = experiment: AUBKC (0 to 48 hrs) in against methicillin-resistant Staphylococcus aureus 33815 infected in in vitro pharmacokinetic model at 750 mg, iv every 8 hrs using 10^8 CFU/ml inoculum; assay type: functional; in short: as §2
Staphylococcus aureus [24] = experiment: T>MIC for 4-log drop in count in methicillin-sensitive Staphylococcus aureus 5956 in in vitro pharmacokinetic model after 24 hrs using 10^6 CFU/ml inoculum; assay type: functional
In short: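 Dose-ranging: 7–13 simulated regimens per strain giving T>MIC of 0–100% (MIC from 10% MHB), at 106 or 10^8 CFU/ml as stated.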

Staphylococcus aureus [25] = experiment: T>MIC for 2-log drop in count in methicillin-resistant Staphylococcus aureus 33815 in in vitro pharmacokinetic model after 24 hrs using 10^6 CFU/ml inoculum; assay type: functional
Staphylococcus aureus [26] = experiment: T>MIC for 1-log drop in count in methicillin-resistant Staphylococcus aureus 33827 in in vitro pharmacokinetic model after 24 hrs using 10^8 CFU/ml inoculum; assay type: functional
Staphylococcus aureus [27] = experiment: T>MIC for static effect in methicillin-resistant Staphylococcus aureus 33815 in in vitro pharmacokinetic model after 24 hrs using 10^6 CFU/ml inoculum; assay type: functional

C[C@@H](O)[C@H]1C(=O)N2C(C(=O)O)=C(S[C@H]3C[C@@H](C(=O)N4CC[C@H](NC(=O)CNC(=N)N)C4)N(C)C3)[C@H](C)[C@H]12 [TOMOPENEM] gave a log10CFU/ml (Staphylococcus aureus [1]) of 2.3, a Time (Staphylococcus aureus [2]) of 24 h and a Time (Staphylococcus aureus [3]) of 24 h. The log10CFU/ml (Staphylococcus aureus [4]) was 4.2, the Activity (Staphylococcus aureus [5]) was “inactive” and the log10CFU/ml (Staphylococcus aureus [6]) was 4.2. For the same compound, the Activity (Staphylococcus aureus [7]) was “inactive”, the log10CFU/ml (Staphylococcus aureus [8]) was 4.2 and the log10CFU/ml (Staphylococcus aureus [9]) was 3.9. For the same compound, the log10CFU/ml (Staphylococcus aureus [10]) was 4.4, the log10CFU/ml (Staphylococcus aureus [11]) was 3.8 and the AUBC (Staphylococcus aureus [12]) was 28.1 log10CFU/ml.hr. The “fT>MIC” value (Staphylococcus aureus [13]) was 36.2%, the MIC (Staphylococcus aureus [14]) was 0.5 µg/mL (≈ 0.93 µM) and the Activity (Staphylococcus aureus [15]) was “inactive”. The log10CFU/ml (Staphylococcus aureus [16]) was 4.2, the Time (Staphylococcus aureus [17]) was 5 h and the “fT>MIC” value (Staphylococcus aureus [18]) was 31.2%. It also gave an AUBC (Staphylococcus aureus [19]) of 77.4 log10CFU/ml.hr, a log10CFU/ml (Staphylococcus aureus [20]) of under 2 and an MIC50 (Staphylococcus aureus [21]) of 2 µg/mL (≈ 3.72 µM). For the same compound, the MIC90 (Staphylococcus aureus [21]) was 4 µg/mL (≈ 7.44 µM), the “fT>MIC” value (Staphylococcus aureus [22]) was 98% and the AUBC (Staphylococcus aureus [23]) was 119 log10CFU/ml.hr. The “fT>MIC” value (Staphylococcus aureus [24]) was 12.8%, the “fT>MIC” value (Staphylococcus aureus [25]) was 12.5% and the “fT>MIC” value (Staphylococcus aureus [26]) was 19.5%. For the same compound, the “fT>MIC” value (Staphylococcus aureus [27]) was 5.3%.
